# High-throughput results as filed in PubChem.
# TbHK1 inh – T. brucei hexokinase 1 inhibition | 0.11% of 220,000 active | inhibition, % at 10 µM | recombinant TbHK1, G6PDH-coupled NADH A340;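 active = inhibition of 50% or more in the single-dose primary screen; inactive = inhibition below 50%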
# MT stabilizer – microtubule stabilization, imaging screen. HeLa tubulin immunostaining HCS, 24 h; share of cells brighter than vehicle mean+2SD. % tubulin-high responders, % at 10 µM. 0.83% of 200,000 active;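 active = plate Z-score above 3 for both tubulin-high and condensed-nucleus cell shares, with cell loss under 80%, at 10 µM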;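 note: anti alpha tubulin signal scored within the nucleus-defined area of each cell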
# EP2 mod – modulators of human EP2 prostaglandin E2 receptor | P43116 | EP2-expressing cells, cAMP HTRF FRET, PGE2 co-stimulation | induction, % at 25 µM | 0.83% of 260,000 active | AID 940;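 active = compounds whose cAMP rise, as percent of the full-agonist control response, exceeds 60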;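 note: rat C6 glioma line stably carrying human EP2 under a CMV promoter; the protocol text gives 20 µM as final concentration; 100% = response of wells given 1 µM PGE2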
# Target sequence (P43116 whole entry, looked up): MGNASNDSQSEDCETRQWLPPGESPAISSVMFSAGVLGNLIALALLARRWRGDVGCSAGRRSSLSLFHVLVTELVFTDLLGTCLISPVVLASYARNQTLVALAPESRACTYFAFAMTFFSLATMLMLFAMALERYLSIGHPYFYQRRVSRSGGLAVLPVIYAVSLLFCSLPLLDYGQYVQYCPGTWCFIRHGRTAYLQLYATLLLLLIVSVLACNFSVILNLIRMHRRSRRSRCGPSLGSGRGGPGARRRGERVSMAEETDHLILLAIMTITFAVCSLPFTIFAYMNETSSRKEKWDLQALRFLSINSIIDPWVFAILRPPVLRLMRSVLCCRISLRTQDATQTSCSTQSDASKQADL
# HMGR II inh – inhibitors of class II HMG-CoA reductase from Enterococcus faecalis. purified E. faecalis HMGR, NADPH absorbance 340 nm kinetic. 0.41% of 190,000 active. inhibition, % at 10 µM;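 active = inhibition above a set limit, the median over all tested compounds plus 3 SD, cut at about 9.5% in these data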;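 note: enzyme runs in reverse so mevalonate oxidation gives rising NADPH absorbance; 0% = complete reaction with DMSO and 100% = background rate lacking mevalonate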
# b-catenin transl – beta-catenin nuclear translocation modulation; HeLa beta-catenin nuclear translocation, immunofluorescence imaging; nuclear translocation activity, % at 5 µM; 0.3% of 190,000 active;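 active = nuclear translocation activity above 50% at 5 µM, with a well cell count of 50 or more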;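 note: per-cell ratio of nuclear to cytoplasmic median beta-catenin stain intensity; plate controls were DMSO negative control for no effect and GSK-3 inhibitor IX positive control for full effect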
#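 Test system: human HeLa cell line; Doses: 5 µM primary, 0.02–20 µM confirmation; Incubation: 24 h compound exposure, 37°C; Detection: beta-catenin immunofluorescence imaging with DAPI; Read-out: beta-catenin nuclear/cytoplasmic ratio, % activation.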
# PGE2 EP2 inh – EP2 receptor (human) inhibition. C6 glioma cells expressing human EP2, cAMP TR-FRET; cells stimulated with saturating PGE2. AID 1422. 0.52% of 260,000 active. inhibition, % at 25 µM. P43116;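 active = percent inhibition above 40 after rounding to a whole number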;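 note: rat C6 glioma host cells with rolipram phosphodiesterase inhibitor present; the protocol text gives 20 µM as final concentration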
# An asterisk follows results filed as active; . = not tested or not shown. Shown are actives, neighbours in structure and some others; about 2.4% of the full set was active somewhere.
SMILES,TbHK1 inh,MT stabilizer,EP2 mod,HMGR II inh,b-catenin transl,PGE2 EP2 inh
CC1(C)OC(=O)C(=CNc2ccccn2)C(=O)O1,-29,.,-15,.,0,15
COC(=O)c1ccc2nc(C)cc(Nc3ccc(N(C)C)cc3)c2c1,-25,2,-24,-2,-1,8
COc1ccccc1CC(C)NC(=O)Cn1nc(C(F)(F)F)c2c1CCCC2 (stereo not given),.,.,-5,.,.,11
CCOC(=O)CSc1nc2c(C)c(C)ccc2cc1C,.,.,88*,.,.,12
S=c1[nH]nc(Cc2cccs2)n1-c1ccccc1,4,1,4,-3,0,.
O=C(O)C1=CC(=C(c2ccc(O)c(C(=O)O)c2)c2ccc(O)c(C(=O)O)c2)C=CC1=O,.,.,26,.,.,11
CCN(CC)c1ccc(NC(=O)Cn2nnc(-c3ccc(CN4CCOCC4)cc3)n2)c(C)c1,.,.,0,.,.,20
O=C(CN1C(=O)NC2(CCCC2)C1=O)Nc1ccc(S(=O)(=O)N2CCOCC2)cc1,1,3,61*,-1,0,4
O=C(CN1CCC(n2nnc3cc(F)ccc32)CC1)Nc1cccc(I)c1,.,.,-23,.,.,7
Cc1cccc(OCC(=O)Nc2ccccc2N2CCCCC2)c1,12,4,52,-5,0,3
Cc1ccc2[nH]c(=O)c(CN(Cc3ccc(F)cc3)Cc3nnnn3C3CCCC3)cc2c1,.,.,63*,.,.,19
Cc1nn2cc(-c3cccc(Cl)c3)cnc2c1Br,1,16*,-5,-2,1,5
Cc1cccc(C2(c3cccc(C)c3)CC2C(=O)NCC2CCCO2)c1 (stereo not given),-2,3,35,1,-3,3
CC(=O)Cc1nsc(NC(=O)c2ccc(-c3ccccc3Cl)o2)n1,-47,24*,1,-11,2,5
CC(C)(C)c1[nH]ncc1CN1CCC(O)(c2ccc3c(c2)OCO3)CC1,.,.,-7,.,.,4
O=C(Cc1n[nH]c(=O)c2ccccc12)OCC(=O)c1ccc2c(c1)OCCO2,2,21*,-16,-1,18,2
COC(=O)C[n+]1ccc(C)cc1,.,.,-9,.,.,6
CC[C@H](Cn1nc(-c2cccs2)ccc1=O)NC(=O)CN1Cc2ccccc2C1=O,.,.,-7,.,.,.
COc1ccccc1S(=O)(=O)Cc1ccc(C(=O)N2CCN(c3ccc(C)cc3)C(C)C2)o1 (stereo not given),-7,17,-18,-11,-1,19
COc1cc2ncc(C(=O)c3ccccc3)c(N3CCN(Cc4ccccc4)CC3)c2cc1OC,-20,.,86*,.,1,7
CCc1nc(NCc2ccccc2)c(C#N)c2c1CCCC2,-2,4,64*,-3,2,2
CCC(c1nnnn1C1CCCCC1)N(Cc1cccs1)Cc1cc2ccc(C)c(C)c2[nH]c1=O (stereo not given),.,.,51,.,.,12
NC1=NC(=O)S/C1=C\c1ccc(F)cc1,-10,4,-25,24*,1,12
Cc1cccc(NC(=S)N/N=C/c2c[nH]c3ccccc23)c1,-1,14*,-34,1,.,9
Cc1cccc(N(CC(=O)NC2CCCC2)C(=O)c2ccc(N3CCCC3)nc2)c1C,.,.,-16,.,.,19
SMILES,TbHK1 inh,MT stabilizer,EP2 mod,HMGR II inh,b-catenin transl,PGE2 EP2 inh
CC1(C)S[C@H]2[C@H](NC(=O)Cc3ccccc3)C(=O)N2[C@@H]1C(=O)O,.,.,19,.,.,49*
C[N+](C)(C)c1cc2c(nn1)Nc1ccccc1S2,.,.,-45,.,.,49*
Cn1c(CN2CCCC2)c(C#N)c2ccccc21,4,3,22,15*,0,9
COc1ccc(NC(=O)c2ccccc2SC)cc1,3,2,15,9.6*,0,5
O=C(c1cccs1)N(CC1CCCO1)c1nc(-c2ccccc2)cs1 (stereo not given),4,1,58,-10,-5,4
C=CCn1c(SCC)nc2sc3c(c2c1=O)CC(C)(C)OC3,.,.,80*,.,.,7
Cc1ccc(NC(=O)c2cc(N3C(=O)CCC3=O)ccc2N2CCOCC2)cc1,-13,4,-20,-2,1,8
O=C1OC(c2ccccc2)=C/C1=C/N1CCCCC1,-29,6,-2,3,-3,21
Cc1ccc(NC(=O)CN2C(=O)NC(C)(CCc3ccccc3)C2=O)cc1 (stereo not given),-2,3,0,4,7,7
O=c1cc(-c2ccccc2)[nH]c2nc3ccccc3n12,-4,44*,-26,-5,1,17
CC1C/C(=C/c2ccccn2)C(=O)/C(=C/c2ccccn2)C1 (stereo not given),-19,39*,-82,-7,23,7
Cc1noc(C)c1COC(=O)COc1cccc2c1OC(C)(C)C2,0,4,65*,-5,-7,10
CCCC(c1nnnn1C1CCCC1)N(Cc1cc2cc(OCC)ccc2[nH]c1=O)C1CCCC1 (stereo not given),.,.,31,.,.,10
Cc1cc(N2CCN(Cc3cn(C)nc3-c3cccc(Cl)c3)CC2)cc(C)n1,11,17,-35,6,73*,8
COc1ccc2c(c1)sc(N)[n+]2Cc1cc(C)cc2cccnc12,12,15*,26,-8,114*,5
O=C(Nc1ccccc1Cl)C1C2CCC3C(CCC21)C3(Cl)Cl (stereo not given),-7,3,21,-2,0,8
COc1ccc(-c2coc3cc4oc(=O)cc(-c5ccccc5)c4cc23)cc1F,-4,17*,31,4,148*,8
COc1ccc(CC(=O)N2CCC(O)(c3ccccn3)CC2)cc1OC,.,.,-9,.,.,.
CCC(=O)CCC(=O)c1ccc2ccccc2c1,-3,1,-22,-6,-2,9
Cc1cccc(C2(c3cccc(C)c3)CC2C(=O)Nc2ccc([N+](=O)[O-])cc2O)c1 (stereo not given),24,3,61*,-6,-3,8
Cc1cc2cc(CN(CCc3ccccc3)Cc3nnnn3C3CCCCC3)c(=O)[nH]c2cc1C,.,.,66*,.,.,10
COc1ccccc1/C=C/C=N/n1c(-c2n[nH]c3c2CCC3)n[nH]c1=S,31,.,-4,.,62*,2
Nc1c(C(=O)OCC2CCCO2)c2nc3ccccc3nc2n1-c1ccc2c(c1)OCCO2 (stereo not given),-19,3,-44,-3,5,80*
CC1=C/C(=N\OS(=O)(=O)c2ccccc2)C(C)=CC1=O,7,3,-24,-1,1,133*
O=C(Cn1ncc2ccccc21)N1CCN(c2cccc(C(F)(F)F)c2)CC1,1,3,-35,18*,-1,14
Oc1ccccc1-c1nc2cnccn2c1NCCc1ccccc1,.,.,-94,.,.,16
Cc1cc(NC(=O)c2ccc(C)s2)n(-c2nc3ccccc3[nH]2)n1,-5,4,63*,-5,.,10
Cn1ccnc1C1(O)CCN(C(=O)c2ccc3nc[nH]c3c2)CC1,.,.,9,.,.,.
